Results from ChEMBL document CHEMBL1240491, “In vitro anticancer screening and radiosensitizing evaluation of some new quinolines and pyrimido[4,5-b]quinolines bearing a sulfonamide moiety” (Eur J Med Chem, 2010).

How the values were obtained:
[1] = tested on: MCF7; assay: Anticancer activity against human MCF7 cells assessed as survival fraction at 10 uM after 48 hrs by SRB assay; assay type: functional
Summary of the method: (§1)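 Unirradiated MCF7 monolayers attached for 24 h after plating at 10⁴ cells/well, then exposed to a range of compound concentrations (dissolved in DMSO) with replicate wells per concentration. Incubated 48 h at 37 °C under 5% CO₂. Sulforhodamine B assay: fixation, 30 min 0.4% SRB/1% acetic acid, four acid washes, Tris-EDTA elution, colorimetric reading. Surviving fraction given as mean ± standard error.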

[2] = tested on: MCF7; assay: Anticancer activity against human MCF7 cells assessed as survival fraction at 25 uM after 48 hrs by SRB assay; assay type: functional; summary of the method: as §1
[3] = tested on: MCF7; assay: Anticancer activity against human MCF7 cells assessed as survival fraction at 50 uM after 48 hrs by SRB assay; assay type: functional; summary of the method: as §1
[4] = tested on: MCF7; assay: Anticancer activity against human MCF7 cells assessed as survival fraction at 100 uM after 48 hrs by SRB assay; assay type: functional; summary of the method: as §1
[5] = tested on: MCF7; assay: Anticancer activity against human MCF7 cells assessed as survival fraction after 48 hrs by SRB assay; assay type: functional, cell-based; conditions: MCF7, 48 h; summary of the method: as §1
[6] = tested on: MCF7; assay: Anticancer activity against 8 Gy irradiated human MCF7 cells assessed as survival fraction at 10 uM after 48 hrs by SRB assay; assay type: functional
Summary of the method: (§2)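 MCF7 cells seeded at 10⁴ cells/well for 24 h, then given test compound (DMSO solution; 10, 25, 50 or 100 in the concentration series) plus a single 8 Gy γ-irradiation. Incubated 48 h, 37 °C, 5% CO₂. SRB readout: fix, stain 30 min with 0.4% SRB in 1% acetic acid, wash, solubilize in Tris-EDTA, read on ELISA reader. Surviving fraction is the mean of three values ± SE.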

[7] = tested on: MCF7; assay: Anticancer activity against 8 Gy irradiated human MCF7 cells assessed as survival fraction at 25 uM after 48 hrs by SRB assay; assay type: functional; summary of the method: as §2
[8] = tested on: MCF7; assay: Anticancer activity against 8 Gy irradiated human MCF7 cells assessed as survival fraction at 50 uM after 48 hrs by SRB assay; assay type: functional; summary of the method: as §2
[9] = tested on: MCF7; assay: Anticancer activity against 8 Gy irradiated human MCF7 cells assessed as survival fraction at 100 uM after 48 hrs by SRB assay; assay type: functional; summary of the method: as §2
[10] = tested on: MCF7; assay: Anticancer activity against 8 Gy irradiated human MCF7 cells assessed as survival fraction after 48 hrs by SRB assay; assay type: functional, cell-based; conditions: MCF7, light or radiation study; summary of the method: as §2

| Compound | Activity [1] | Activity [2] | Activity [3] | Activity [4] | IC50 [5] [µM] | Activity [6] | Activity [7] | Activity [8] | Activity [9] | IC50 [10] [µM] |
| --- | --- | --- | --- | --- | --- | --- | --- | --- | --- | --- |
| CC1(C)CC(=O)C2=C(C1)N(c1ccc(S(N)(=O)=O)cc1)c1ncnc(NN)c1C2c1ccc(Cl)cc1 (stereo not drawn) | 0.94 | 0.788 | 0.672 | 0.358 | 76 |  |  |  |  |  |
| CC1(C)CC(=O)C2=C(C1)N(c1ccc(S(N)(=O)=O)cc1)C(N)=C(C#N)C2c1ccc(Cl)cc1 (stereo not drawn) | 0.915 | 0.612 | 0.429 | 0.484 | 72.9 |  |  |  |  |  |
| CC1(C)CC(=O)C2=C(C1)N(c1ccc(S(N)(=O)=O)cc1)c1nc[nH]c(=O)c1C2c1ccc(Cl)cc1 (stereo not drawn) | 0.891 | 0.676 | 0.499 | 0.468 | 76.8 |  |  |  |  |  |
| CC(=O)NC1=C(C#N)C(c2ccc(Cl)cc2)C2=C(CC(C)(C)CC2=O)N1c1ccc(S(N)(=O)=O)cc1 (stereo not drawn) | 0.948 | 0.779 | 0.446 | 0.324 | 64.5 | 0.427 | 0.503 | 0.31 | 0.137 | 33.1 |
| CC(=O)N(C(C)=O)C1=C(C#N)C(c2ccc(Cl)cc2)C2=C(CC(C)(C)CC2=O)N1c1ccc(S(N)(=O)=O)cc1 (stereo not drawn) | 0.895 | 0.773 | 0.504 | 0.414 | 72.1 |  |  |  |  |  |
| Cc1nc2c(c(=O)[nH]1)C(c1ccc(Cl)cc1)C1=C(CC(C)(C)CC1=O)N2c1ccc(S(N)(=O)=O)cc1 (stereo not drawn) | 0.976 | 0.721 | 0.45 | 0.557 | 85.9 |  |  |  |  |  |
| CC1(C)CC(=O)C2=C(C1)N(c1ccc(S(N)(=O)=O)cc1)c1ncnc(N)c1C2c1ccc(Cl)cc1 (stereo not drawn) | 0.886 | 0.612 | 0.495 | 0.602 | 96.6 |  |  |  |  |  |
| CCO/C=N/C1=C(C#N)C(c2ccc(Cl)cc2)C2=C(CC(C)(C)CC2=O)N1c1ccc(S(N)(=O)=O)cc1 (stereo not drawn) | 0.803 | 0.551 | 0.498 | 0.607 | 97.2 |  |  |  |  |  |
| CC1(C)CC(=O)C2=C(C1)N(c1ccc(S(N)(=O)=O)cc1)C(NC(=O)CCl)=C(C#N)C2c1ccc(Cl)cc1 (stereo not drawn) | 0.986 | 0.736 | 0.523 | 0.502 | 84.3 |  |  |  |  |  |
| CC1(C)CC(=O)C2=C(C1)N(c1ccc(S(N)(=O)=O)cc1)c1nc(CCl)[nH]c(=O)c1C2c1ccc(Cl)cc1 (stereo not drawn) | 0.914 | 0.775 | 0.731 | 0.625 | > 100 |  |  |  |  |  |
| CC1(C)CC(=O)C2=C(C1)N(c1ccc(S(N)(=O)=O)cc1)c1nc(CC#N)[nH]c(=O)c1C2c1ccc(Cl)cc1 (stereo not drawn) | 0.971 | 0.901 | 0.774 | 0.525 | > 100 |  |  |  |  |  |
| CCNC(=S)NC1=C(C#N)C(c2ccc(Cl)cc2)C2=C(CC(C)(C)CC2=O)N1c1ccc(S(N)(=O)=O)cc1 (stereo not drawn) | 0.916 | 0.837 | 0.594 | 0.561 | 99.6 |  |  |  |  |  |
| CC1(C)CC(=O)C2=C(C1)N(c1ccc(S(N)(=O)=O)cc1)C(N1C(=O)CCC1=O)=C(C#N)C2c1ccc(Cl)cc1 (stereo not drawn) | 0.93 | 0.813 | 0.584 | 0.549 | 95.2 |  |  |  |  |  |
| CC1(C)CC(=O)C2=C(C1)N(c1ccc(S(N)(=O)=O)cc1)C(N)=C(C(N)=O)C2c1ccc(Cl)cc1 (stereo not drawn) | 0.922 | 0.662 | 0.445 | 0.452 | 71.9 | 0.653 | 0.517 | 0.281 | 0.282 | 44.4 |
| CC1(C)CC(=O)C2=C(C1)N(c1ccc(S(N)(=O)=O)cc1)C(N)=C(C1=NCCN1)C2c1ccc(Cl)cc1 (stereo not drawn) | 0.939 | 0.763 | 0.568 | 0.621 | > 100 |  |  |  |  |  |
| CC(=O)CC(=O)NC1=C(C#N)C(c2ccc(Cl)cc2)C2=C(CC(C)(C)CC2=O)N1c1ccc(S(N)(=O)=O)cc1 (stereo not drawn) | 0.897 | 0.82 | 0.648 | 0.549 | > 100 |  |  |  |  |  |
| CC1(C)CC(=O)C2=C(C1)N(c1ccc(S(N)(=O)=O)cc1)c1nc[nH]c(=S)c1C2c1ccc(Cl)cc1 (stereo not drawn) | 0.927 | 0.91 | 0.884 | 0.814 | > 100 |  |  |  |  |  |
| CC1(C)CC(=O)C2=C(C1)N(c1ccc(S(N)(=O)=O)cc1)c1ncnc(Cl)c1C2c1ccc(Cl)cc1 (stereo not drawn) | 0.843 | 0.696 | 0.476 | 0.546 | 86.5 |  |  |  |  |  |
| CCOC(=O)Cn1cnc2c(c1=O)C(c1ccc(Cl)cc1)C1=C(CC(C)(C)CC1=O)N2c1ccc(S(N)(=O)=O)cc1 (stereo not drawn) | 0.954 | 0.88 | 0.653 | 0.563 | > 100 |  |  |  |  |  |
| CC1(C)CC(=O)C2=C(C1)N(c1ccc(S(N)(=O)=O)cc1)c1ncnc(N=C=S)c1C2c1ccc(Cl)cc1 (stereo not drawn) | 0.972 | 0.721 | 0.419 | 0.515 | 79.6 |  |  |  |  |  |
| COc1cccc2c1C(=O)c1c(O)c3c(c(O)c1C2=O)C[C@@](O)(C(=O)CO)C[C@@H]3O[C@H]1C[C@H](N)[C@H](O)[C@H](C)O1 [DOXORUBICIN] | 0.721 |  | 0.461 | 0.494 |  |  |  |  |  |  |
